Source: ChEMBL document CHEMBL4342509, “New 8-Nitroquinolinone Derivative Displaying Submicromolar in Vitro Activities against Both Trypanosoma brucei and cruzi” (ACS Med Chem Lett, 2020)
pEC50: −log10 of the molar value.

Tests used:
[1] = tested on: Trypanosoma brucei brucei; assay: Antitrypanosomal activity against blood stream form of Trypanosoma brucei brucei S427 trypomastigotes overexpressing NTR assessed as inhibition of parasite growth; type: functional, organism-based
[2] = Toxicity in Swiss mouse assessed as apathy occurence at 50 mg/kg, po administered once daily for 5 days measured for 1 hr; type: organism-based; conditions: in vivo
[3] = Half life in Swiss mouse at 25 mg/Kg, po measured up to 24 hrs by LCMS analysis; type: ADME, organism-based; conditions: in vivo
Summary of the method: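 Female Swiss mice, 8 weeks old, n=4, given a suspension by oral gavage at 25 mg/kg. Tail blood (100 µL, heparin) drawn at 0.5, 1, 3, 6, 9, 12 and 24 h. Samples extracted with ACN containing megalol internal standard plus QuEChERS salts. Analysed by LC-MS/MS (C8 column, negative ESI, MRM); calibration 10–1,000 ng/ml, LLOQ 10 ng/ml.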

[4] = Toxicity in orally dosed Swiss mouse administered once daily for 5 days; type: organism-based; conditions: in vivo, po
Plasma proteins = assay: Plasma protein binding incubated for 4 hrs by LCMS analysis
[5] = tested on: Trypanosoma brucei brucei; assay: Antitrypanosomal activity against bloodstream form of wild type Trypanosoma brucei brucei S427 trypomastigotes assessed as inhibition of parasite growth; type: functional, organism-based
HepG2 [6] = assay: Genotoxicity in human HepG2 cells assessed as induction of DNA damage at 1 to 10 uM incubated for 2 to 72 hrs by alkaline comet assay; type: toxicity, cell-based; conditions: hepg2, 10 µM
Summary of the method: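 Cells embedded in 0.7% low-melting agarose on film. Alkaline electrophoresis at pH >13, 24 min at 0.8 V/cm, then neutralised, ethanol-fixed and SYBR Gold stained. % tail DNA is the median of 100 cells (two deposits); 1 mM MMS positive control; three independent experiments.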

[7] = Selectivity index, ratio of CC50 for human HepG2 cells to EC50 for Trypanosoma brucei brucei trypomastigotes AnTat 1.9; type: toxicity; conditions: read-out: Ratio CC50/EC50
[8] = Permeability of the compound in pH 7.4 Prisma HT buffer at 100 uM incubated for 4 hrs by PAMPA-BBB assay method; type: ADME; conditions: read-out: permeability
[9] = Microsomal stability in CD-1 mouse liver microsomes in presence of NADP measured up to 40 mins by LC-MS analysis; type: ADME, Microsome
Summary of the method: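 Compound incubated in duplicate with female CD-1 mouse microsomes at 37°C in 50 mM phosphate pH 7.4. Cofactors: 5 mM MgCl₂, 1 mM NADP, 0.4 U/mL G6PDH and 5 mM glucose-6-phosphate. […] Propranolol reference.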

[10] = tested on: Trypanosoma brucei brucei; assay: Selectivity index, ratio of EC50 for bloodstream form of wild type Trypanosoma brucei brucei S427 trypomastigotes to EC50 for blood stream form of Trypanosoma brucei brucei S427 trypomastigotes overexpressing NTR; type: functional
[11] = Electrochemical behavior of the compound assessed as redox potential corrected toward normal hydrogen electrode by cyclic voltammetry
Leishmania donovani [12] = assay: Antileishmanial activity against Leishmania donovani BOB (MHOM/SD/62/1S-CL2D) promastigotes overexpressing NTR2 assessed as inhibition of parasite growth incubated for 72 hrs by resazurin dye based assay; type: functional, organism-based
Summary of the method: (§1)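 LdBOB promastigotes grown at 26 °C in modified M199; NTR1- or NTR2-overexpressing lines kept under nourseothricin (100 µg/mL). Triplicate cultures seeded at 5×10^4 parasites/mL with drug for 72 h; 50 µM resazurin added, fluorescence (ex 528/em 590 nm) read after a further 4 h.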

Leishmania infantum = assay: Antileishmanial activity against Leishmania infantum MHOM/MA/67/ITMAP-263 axenic amastigotes expressing luciferase plasmid assessed as reduction in parasite viability incubated for 48 hrs by Steady Glow reagent based luminescence assay; type: functional, organism-based; conditions: MHOM/MA/67/ITMAP-263, 48 h
[13] = Toxicity in Swiss mouse assessed as lesions on brain at 25 mg/kg, po administered once daily for 5 days; type: organism-based; conditions: in vivo, 120 h
[14] = Thermodynamic solubility of the compound in phosphate buffer at pH 7.4 by shake flask method; type: physicochemical
Summary of the method: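 Shake-flask test, miniaturised: 10 µL of a 50 mM stock in 990 µL phosphate buffer pH 7.4 (ionic strength 50 mM), n=4. Shaken 24 h at room temperature, then centrifuged 12,225 × g for 5 min. Supernatant mixed 1:1 with acetonitrile and read by UV spectrophotometry at compound λmax. Quantified against a three-point calibration (0, 25, 50 µM).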

[15] = tested on: Trypanosoma brucei brucei; assay: Antitrypanosomal activity against Trypanosoma brucei brucei AnTat 1.9 trypomastigotes assessed as reduction in parasite viability incubated for 69 hrs by Alamar Blue dye based assay; type: functional, organism-based; conditions: AnTat 1.9, 69 h
Summary of the method: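 Bloodstream AnTat 1.9 parasites grown at 37°C, 5% CO₂ in MEM with Earle's salts (Baltz-type) plus 0.5 mM mercaptoethanol, 1.5 mM L-cysteine, 0.05 mM bathocuproine sulfate and 20% heat-inactivated horse serum. EC50 from nonlinear regression, three independent experiments in duplicate.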

[16] = Toxicity in Swiss mouse assessed as lesions on kidney at 25 mg/kg, po administered once daily for 5 days; type: organism-based; conditions: in vivo, 120 h
Leishmania donovani [17] = assay: Antileishmanial activity against wild type Leishmania donovani BOB (MHOM/SD/62/1S-CL2D) promastigotes assessed as inhibition of parasite growth incubated for 72 hrs by resazurin dye based assay; type: functional, organism-based; summary of the method: as §1
[18] = Toxicity in Swiss mouse assessed as lesions on liver at 25 mg/kg, po administered once daily for 5 days; type: organism-based; conditions: in vivo, 120 h
[19] = Toxicity in Swiss mouse assessed as lesions on lung at 25 mg/kg, po administered once daily for 5 days; type: organism-based; conditions: in vivo, 120 h
[20] = Toxicity in Swiss mouse assessed as lesions on heart at 25 mg/kg, po administered once daily for 5 days; type: organism-based; conditions: in vivo, 120 h
HepG2 [21] = assay: Cytotoxicity against human HepG2 cells assessed as reduction in cell viability incubated for 72 hrs by MTT assay; type: cell-based; conditions: hepg2, 72 h
Trypanosoma cruzi = assay: Antitrypanosomal activity against Trypanosoma cruzi CL Brener amastigotes infected in African green monkey Vero cells assessed as reduction in parasite growth incubated for 120 hrs at 24 hrs post-infection and measured on day 6 post-infection by hemocytometer based light microscopy; type: functional, organism-based
Summary of the method: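 Compounds, 2–4-fold serial dilutions over 0,1–25 µM final, applied for 120 h at 37°C. On day 6, released trypomastigotes pooled, centrifuged and counted by haemocytometer. EC50 by nonlinear regression; two experiments, triplicate wells.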

Leishmania donovani [22] = assay: Antileishmanial activity against Leishmania donovani BOB (MHOM/SD/62/1S-CL2D) promastigotes overexpressing NTR1 assessed as inhibition of parasite growth incubated for 72 hrs by resazurin dye based assay; type: functional, organism-based; summary of the method: as §1
Leishmania donovani [23] = assay: Selectivity index, ratio of EC50 for wild type Leishmania donovani BOB (MHOM/SD/62/1S-CL2D) promastigotes to EC50 for Leishmania donovani BOB (MHOM/SD/62/1S-CL2D) promastigotes overexpressing NTR1; type: functional

O=c1[nH]c2c([N+](=O)[O-])cc(Br)cc2cc1Cl
pEC50 [1]: 7.70 | Activity [2]: Toxic | t1/2 [3]: 2.9 h | NOAEL at 120 h [4]: 25 mg/kg | Activity (Plasma proteins): 99% | pEC50 [5]: 6.52 | Activity (HepG2 [6]): Non-Toxic | selectivity ratio [7]: 1510 | Papp at 4 h, 100 µM [8]: 40.5 ×10⁻⁶ cm/s | t1/2 [9]: > 0.667 h | Ratio EC50 [10]: 15 | Activity [11]: -0.37 V | pEC50 (Leishmania donovani [12]): 5.54 | pEC50 (Leishmania infantum): 5.17 | Activity [13]: Non-Toxic | Therm_solubility [14]: 21.7 µM | pEC50 [15]: 7.92 | Activity [16]: Non-Toxic | pEC50 (Leishmania donovani [17]): 5.33 | Activity [18]: Non-Toxic | Activity [19]: Non-Toxic | Activity [20]: Non-Toxic | CC50 (HepG2 [21]): 18100 nM | pEC50 (Trypanosoma cruzi): 6.30 | pEC50 (Leishmania donovani [22]): 6.52 | Ratio EC50 (Leishmania donovani [23]): 16
